Laboratory results: ChEMBL document CHEMBL4219075, “Synthesis and evaluation of novel dolastatin 10 derivatives for versatile conjugations” (Bioorg Med Chem, 2018)
Activity calls are given as the source filed them. The calls are words filed in the database; no cut-off is given here. Non-standard residues stand in square brackets, D forms with d. Residues, ends and D or L forms follow the SMILES beside them. *: point of attachment. Dolaproine = CO[C@@H]([C@@H]1CCCN1)[C@@H](C)C(=O)O; Dil = CC[C@H](C)[C@H](NC)[C@@H](CC(=O)O)OC; X1 = C[C@@H](N*)[C@@H](O)c1ccccc1; NMeV = CN[C@H](C(=O)O)C(C)C

Legend:
A549 = assay: Cytotoxicity against human A549 cells after 2 days by cell titer 96 aqueous one solution based assay; format: functional; settings: A549, 48 h
Summary of the method: (§1)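 Cells (DMEM + 10% heat-inactivated FBS for SKOV-3 and A549) seeded at about 5000−50000/well and held overnight at 37°C, 5% CO2. DMSO stocks were diluted into medium with 1% FBS and no folic acid. Compounds at various concentrations were added in triplicate and incubated 2 days. MTS reagent was added for 1–2 h, absorbance read at 490 nm, and percent survival calculated versus untreated wells.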

SK-OV-3 = assay: Cytotoxicity against human SKOV3 cells after 2 days by cell titer 96 aqueous one solution based assay; format: functional; settings: SK-OV-3, 48 h; summary of the method: as §1
[1] = Permeability of the compound at 200 umol/L after 5 hrs by PAMPA; format: ADME; settings: read-out: permeability
Summary of the method: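 Compound solution in the donor (receiver-plate) wells; 20% MeOH in PBS in the pre-coated filter-plate wells. The assembly was incubated 5 h at room temperature. Donor and acceptor concentrations were measured by LC-MS. Permeability was calculated from filter area 0.3 cm², donor 0.32 mL, acceptor 0.2 mL, t = 18,000 s and equilibrium concentration.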

Sus scrofa [2] = species: Sus scrofa; assay: Inhibition of porcine brain tubulin polymerization measured every minute for 60 mins by absorbance spectroscopic analysis
Summary of the method: (§2)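 Fluorescence-based HTS kit assay run with porcine brain tubulin at about 100 µg per well in general tubulin buffer. Compound at 3, 1 or 0.3 µM final, in duplicate, added at the start. Run at 37°C for 60 min, reading OD 360 nm (emission 450 nm) each minute. Polymerization compared with buffer-treated tubulin.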

L1210 = assay: Cytotoxicity against mouse L1210 cells after 2 days by cell titer 96 aqueous one solution based assay; format: functional; settings: L1210, 48 h
Summary of the method: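 Mouse L1210 leukemia cells in RPMI-1640 + 10% heat-inactivated FBS were seeded at about 5000−50000/well and incubated overnight at 37°C, 5% CO2. Compounds were diluted in RPMI with 1% FBS and no folic acid, added at various concentrations in triplicate, and incubated 2 days. MTS was added for 1–2 h, A490 read, and survival expressed relative to untreated controls.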

Sus scrofa [3] = species: Sus scrofa; assay: Inhibition of porcine brain tubulin polymerization at 0.3 to 3 uM measured every minute for 60 mins by absorbance spectroscopic analysis; summary of the method: as §2
[4] = Ratio of IC50 for human SKOV3 cells to IC50 for porcine brain tubulin polymerization

SMILES | IC50 (A549) [nM] | IC50 (SK-OV-3) [nM] | Papp at 5 h, 200 µM [1] [×10⁻⁶ cm/s] | inhibition (Sus scrofa [2]) | IC50 (L1210) [nM] | inhibition (Sus scrofa [3]) | Ratio IC50 [4]
CC[C@H](C)[C@@H]([C@@H](CC(=O)N1CCC[C@H]1[C@H](OC)[C@@H](C)C(=O)N[C@@H](Cc1ccccc1)c1nc(C(=O)NCCO)cs1)OC)N(C)C(=O)[C@@H](NC(=O)[C@H](C(C)C)N(C)C)C(C)C | 1.7 | 4.7 | 0.02 | Active | 28 | – | –
CC[C@H](C)[C@@H]([C@@H](CC(=O)N1CCC[C@H]1[C@H](OC)[C@@H](C)C(=O)N[C@@H](Cc1ccccc1)c1nc(C(=O)N(C)CCN)cs1)OC)N(C)C(=O)[C@@H](NC(=O)[C@H](C(C)C)N(C)C)C(C)C | 0.81 | 0.56 | 0.072 | Active | 12 | – | –
CC[C@H](C)[C@@H]([C@@H](CC(=O)N1CCC[C@H]1[C@H](OC)[C@@H](C)C(=O)N[C@@H](Cc1ccccc1)c1nc(C(=O)N(C)CCNC)cs1)OC)N(C)C(=O)[C@@H](NC(=O)[C@H](C(C)C)N(C)C)C(C)C | 1.9 | 0.19 | < 0.001 | Active | 14 | – | –
CC[C@H](C)[C@@H]([C@@H](CC(=O)N1CCC[C@H]1[C@H](OC)[C@@H](C)C(=O)N[C@@H](Cc1ccccc1)c1nc(C(=O)OCCO)cs1)OC)N(C)C(=O)[C@@H](NC(=O)[C@H](C(C)C)N(C)C)C(C)C | 1.8 | 0.086 | 0.04 | Active | 4.7 | – | –
CC[C@H](C)[C@@H]([C@@H](CC(=O)N1CCC[C@H]1[C@H](OC)[C@@H](C)C(=O)N[C@@H](Cc1ccccc1)c1nc(C(=O)OCCN)cs1)OC)N(C)C(=O)[C@@H](NC(=O)[C@H](C(C)C)N(C)C)C(C)C | 0.83 | 0.85 | 0.007 | Active | 29 | – | –
CC[C@H](C)[C@@H]([C@@H](CC(=O)N1CCC[C@H]1[C@H](OC)[C@@H](C)C(=O)N[C@@H](Cc1ccccc1)c1nc(C(=O)NCCS)cs1)OC)N(C)C(=O)[C@@H](NC(=O)[C@H](C(C)C)N(C)C)C(C)C | 1.9 | 0.44 | 1.1 | Active | 31 | – | –
CC[C@H](C)[C@@H]([C@@H](CC(=O)N1CCC[C@H]1[C@H](OC)[C@@H](C)C(=O)N[C@@H](Cc1ccccc1)c1nc(C(=O)N(C)CCO)cs1)OC)N(C)C(=O)[C@@H](NC(=O)[C@H](C(C)C)N(C)C)C(C)C | 1.6 | 1.5 | 0.077 | Active | 8.5 | – | –
CC[C@H](C)[C@@H]([C@@H](CC(=O)N1CCC[C@H]1[C@H](OC)[C@@H](C)C(=O)N[C@@H](Cc1ccccc1)c1nc(C(=O)NCCNC)cs1)OC)N(C)C(=O)[C@@H](NC(=O)[C@H](C(C)C)N(C)C)C(C)C | 9.9 | > 10 | 0.004 | Active | 27 | – | –
CC[C@H](C)[C@@H]([C@@H](CC(=O)N1CCC[C@H]1[C@H](OC)[C@@H](C)C(=O)N[C@@H](Cc1ccccc1)c1nc(C(=O)NCCc2ccc(N)cc2)cs1)OC)N(C)C(=O)[C@@H](NC(=O)[C@H](C(C)C)N(C)C)C(C)C | 1.1 | 0.27 | 0.3 | – | 4.1 | Active | >30
CC[C@H](C)[C@@H]([C@@H](CC(=O)N1CCC[C@H]1[C@H](OC)[C@@H](C)C(=O)N[C@@H](Cc1ccccc1)c1nc(C(=O)OCCS)cs1)OC)N(C)C(=O)[C@@H](NC(=O)[C@H](C(C)C)N(C)C)C(C)C | 6.9 | 0.13 | 0.005 | Active | 14 | – | –
CC[C@H](C)[C@@H]([C@@H](CC(=O)N1CCC[C@H]1[C@H](OC)[C@@H](C)C(=O)N[C@H](C)[C@@H](O)c1ccccc1)OC)N(C)C(=O)[C@@H](NC(=O)[C@@H](NC)C(C)C)C(C)C (H-[NMeV]V[Dil][Dolaproine]-X1) | 1.3 | 0.66 | 0.079 | – | 2.1 | – | –
CCOC(=O)c1csc([C@H](Cc2ccccc2)NC(=O)[C@H](C)[C@@H](OC)[C@@H]2CCCN2C(=O)C[C@@H](OC)[C@H]([C@@H](C)CC)N(C)C(=O)[C@@H](NC(=O)[C@H](C(C)C)N(C)C)C(C)C)n1 | – | 0.024 | 3.2 | Active | – | – | –
CC[C@H](C)[C@@H]([C@@H](CC(=O)N1CCC[C@H]1[C@H](OC)[C@@H](C)C(=O)N[C@@H](Cc1ccccc1)c1nc(C(=O)NCCc2ccc(O)cc2)cs1)OC)N(C)C(=O)[C@@H](NC(=O)[C@H](C(C)C)N(C)C)C(C)C | 1.3 | 0.37 | 0.36 | Active | 5.6 | – | –
CC[C@H](C)[C@@H]([C@@H](CC(=O)N1CCC[C@H]1[C@H](OC)[C@@H](C)C(=O)N[C@@H](Cc1ccccc1)c1nc(C(=O)NCCN)cs1)OC)N(C)C(=O)[C@@H](NC(=O)[C@H](C(C)C)N(C)C)C(C)C | > 10 | > 10 | 0.056 | – | > 50 | Active | >30
CCNC(=O)c1csc([C@H](Cc2ccccc2)NC(=O)[C@H](C)[C@@H](OC)[C@@H]2CCCN2C(=O)C[C@@H](OC)[C@H]([C@@H](C)CC)N(C)C(=O)[C@@H](NC(=O)[C@H](C(C)C)N(C)C)C(C)C)n1 | 0.74 | 0.55 | 1.7 | Active | 6.5 | – | –
CC[C@H](C)[C@@H]([C@@H](CC(=O)N1CCC[C@H]1[C@H](OC)[C@@H](C)C(=O)N[C@@H](Cc1ccccc1)c1nc(C(=O)N(C)CCS)cs1)OC)N(C)C(=O)[C@@H](NC(=O)[C@H](C(C)C)N(C)C)C(C)C | 1.2 | 1.1 | 1.1 | Active | 7 | – | –
